# Screening results: PubChem BioAssay, several laboratories
# AI-2 QS modul: modulates the Vibrio harveyi AI-2 quorum sensing system; Vibrio harveyi JMH597 AI-2 luminescence/OD600 ratio, 9 h; hits give low values; strain lacks LuxN and CqsS sensors; 0 = neutral-control median; activity change, % at 7.5 µM; 300,000 tested, 0.4% active; in the data active means activity change below about -75%, passing the limit was not always enough; inconclusive means no clear call, values can overlap the other calls;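 further: luminescence divided by OD600 gain over 9 h not by final OD600 alone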
# HDAC3 inhib: inhibitors of human histone deacetylase 3 | 320,000 tested, 0.15% active | recombinant HDAC3, fluorogenic peptide/trypsin coupled, fluorescence | inhibition, % at 8.3 µM | O15379 | AID 2718; in the data active means inhibition above about 26%, passing the limit was not always enough; inconclusive means no clear call, values can overlap the other calls
# Target sequence (O15379 whole entry, looked up): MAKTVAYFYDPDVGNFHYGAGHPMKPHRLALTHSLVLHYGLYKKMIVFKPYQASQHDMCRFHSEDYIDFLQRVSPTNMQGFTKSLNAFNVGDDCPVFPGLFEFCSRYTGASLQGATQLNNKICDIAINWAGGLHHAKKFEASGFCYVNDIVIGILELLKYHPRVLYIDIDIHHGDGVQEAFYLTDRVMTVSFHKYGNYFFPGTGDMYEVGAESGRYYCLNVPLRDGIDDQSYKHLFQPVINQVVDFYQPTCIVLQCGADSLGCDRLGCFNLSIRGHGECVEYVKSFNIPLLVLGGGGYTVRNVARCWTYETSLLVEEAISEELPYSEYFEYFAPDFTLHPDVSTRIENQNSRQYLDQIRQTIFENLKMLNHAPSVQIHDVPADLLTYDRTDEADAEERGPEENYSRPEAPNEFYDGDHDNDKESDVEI
# T cruzi inh: T. cruzi replication inhibition; T. cruzi beta-gal in NIH3T3, luminescence, 90 h; inhibition, % (concentration not given with the values); 300,000 tested, 1.4% active;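 active means mean inhibition across valid replicates above about 55%, limit read from the data; inconclusive means mean below that limit but half or more replicates reach it; inactive means mean below it, under half of replicates reach it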;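 further: signal also drops with host cell toxicity which is not excluded here; higher percent means less beta-gal luminescence so fewer parasites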
#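 Read-out: Parasite load inhibition, % | Test system: Mouse NIH/3T3 fibroblasts infected with β-gal-expressing T. cruzi Tulahuen C4 | Amount: 5,000 cells/well | Medium: DMEM, 2% fetal bovine serum | Signal: GalScreen β-gal luminescence, detergent lysis, 60 min | Timing: 3 h attach, ≥90 h co-culture | Also added: Tulahuen C4 trypomastigotes, 5000/well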
# Efflux pump inh: blocks antifungal efflux pumps in multiplex yeast assay; 330,000 tested, 0.44% active; inhibition, % at 10 µM; S. cerevisiae Candida pump triplex, Nile Red efflux;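 active means plate passing quality check with inhibition over a set limit, or well fluorescence over plate mean plus 4 SD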;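 further: Nile Red retained in pooled yeast measured as flow cytometry median fluorescence; higher means more Nile Red kept so more efflux inhibition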
# PolyA inh: inhibitors of polyadenylation in S. cerevisiae; S. cerevisiae SKY197-pL101 polyadenylation reporter, beta-gal luminescence; efflux-impaired pdr1/pdr3 knockout yeast; score 100 = 6 SD above DMSO; activity score, % at 12 µM; 300,000 tested, 0.02% active; AID 1875;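 active means lowest replicate activity score at least 50, where 100 means six control SD above control mean; inconclusive means lowest score under 50 but half or more replicates reach 50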;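 further: yeast exposed to compound for 9 h at 30 °C; higher score means more reporter readthrough which indicates perturbed polyadenylation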
# JMH597 growth rt: retest: inhibitors of Vibrio harveyi JMH597 growth | shares compounds with AI-2 QS modul | OD600 absorbance, 9 h; lacks LuxN and CqsS sensors | growth inhibition, % at 7.5 µM | 750 tested, 1% active | AID 2726;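 active means every replicate shows growth inhibition above 50%; inconclusive means at least half, but not all, replicates pass that cutoff; inactive means fewer than half of replicates pass it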
# BB721 lum counter: retest counter-screen: lowers luminescence of constitutive-QS Vibrio harveyi BB721 | 9 h | shares compounds with AI-2 QS modul | inhibition, % at 7.5 µM | AID 2727 | 750 tested, 95% active;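 active means inhibition above about 80% in every replicate, not just on average, limit read from the data; inconclusive means at least half of replicates past the limit, but not all; inactive means fewer than half of replicates past the limit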
# BB721 growth: retest Vibrio harveyi BB721 growth inhibition | shares compounds with AI-2 QS modul | OD600 absorbance, 9 h | growth inhibition, % at 7.5 µM | 750 tested, 3% active | AID 2728;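 active means every replicate shows growth inhibition above 50%; inconclusive means at least half but not all replicates above 50% inhibition; inactive means under half of replicates above 50% inhibition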
# AI-2 QS JMH597: Vibrio harveyi AI-2 signaling luminescence modulation – JMH597 strain, confirmation; shares compounds with AI-2 QS modul; Vibrio harveyi JMH597 AI-2 quorum sensing luminescence, 9 h; luxN and CqsS knockout, AI-2 only; inhibition, % at 7.5 µM; 750 tested, 97% active; AID 2736;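 active means every replicate shows more than 75% inhibition of signal versus neutral control wells; inconclusive means half to three quarters of replicates exceed 75% inhibition; inactive means fewer than half of replicates exceed 75% inhibition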
# Yeast cmpd fluor: compound fluorescence in yeast efflux pump counter-screen. S. cerevisiae AD/pABC3, flow cytometry. fluorescence ratio to DMSO, % at 10 µM. 1,700 tested, 4% active. shares compounds with Efflux pump inh;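 active means fluorescence ratio to DMSO above its plate's cutoff, the plate mean ratio plus 5 SD, cut at about 210% in these data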;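 further: unstained yeast with no Nile Red so the signal is compound autofluorescence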
# CaMdr1 efflux inh: blocks the Candida albicans Mdr1 efflux pump in yeast; inhibition, % at 10 µM; AID 588518; S. cerevisiae AD/CaMDR1, Nile Red efflux, flow cytometry; shares compounds with Efflux pump inh; 1,700 tested, 1% active; in the data active means inhibition above about 26%;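 further: higher means more Nile Red retained so more efflux inhibition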
# Cdr2 pump inh: inhibitors of Candida albicans Cdr2 efflux pump; shares compounds with Efflux pump inh; Nile Red retention ratio vs DMSO, % at 10 µM; S. cerevisiae AD/CaCDR2, Nile Red retention, flow cytometry; 1,700 tested, 4% active; AID 588520; in the data active means Nile Red retention ratio vs DMSO above about 190%;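 further: higher ratio means more blocking of Cdr2 efflux of the dye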
# CaCdr1 efflux inh: blocks the Candida albicans Cdr1 efflux pump in yeast. shares compounds with Efflux pump inh. 1,700 tested, 1% active. inhibition, % at 10 µM. S. cerevisiae AD/CaCDR1, Nile Red efflux, flow cytometry. AID 588522;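 active means inhibition above the screen-wide mean plus twice its standard deviation, cut at about 32% in these data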
# Hits are given with their value; – = inactive; ? = inconclusive; · = no result shown. The list is not random: actives were taken first. Their share in the collection is about 2.2%.
SMILES,AI-2 QS modul,HDAC3 inhib,T cruzi inh,Efflux pump inh,PolyA inh,others
COc1cccc(CNCCc2cccc(F)c2)c1OC,–,–,59,–,–,
COc1ccc(N2C(=O)NC(=O)/C(=C/c3cccc(OC(=O)c4cccs4)c3)C2=O)cc1Cl,–,–,–,–,–,
Cc1nc2c(=O)n(C)c(=O)nc-2n(C)n1,-95.3,–,–,–,–,
CN1/C(=C\C=C\C2=[N+](C)c3ccc4ccccc4c3C2(C)C)C(C)(C)c2ccccc21,·,–,·,106,·,
COc1ccc(Cn2c(N)c(C(=O)NCc3ccco3)c3nc4ccccc4nc32)cc1OC,·,–,·,–,·,
O=C(c1cc2cc(Cl)ccc2[nH]1)N1CCC2(CC1)OCCO2,-84.4,?,–,–,–,JMH597 growth rt=–;BB721 lum counter=96.4;BB721 growth=–;AI-2 QS JMH597=97.5
COc1ccc(-[n+]2c(-c3ccccc3)cc(-c3ccc(C)cc3)cc2-c2ccccc2)cc1,–,–,61.0,–,–,
CCOC(=O)c1ccc(NC(=O)N2C[C@@H]3C[C@@H](C2)c2cccc(=O)n2C3)cc1,–,–,–,–,–,
COc1ccc(/C=N\N=C(N)N)cc1,–,–,62,–,–,
Nc1ccccc1-[n+]1c(-c2ccccc2)cc(-c2ccccc2)cc1-c1ccccc1,–,–,61,–,–,
Cc1cc(O)c2c(c1)OC(C)(C)C1=C2CC(C)CC1 (stereo not given),–,–,–,–,–,
NC(N)=N/N=C/c1ccc(N(c2ccccc2)c2ccccc2)cc1,–,–,–,–,–,
Cc1ccc(N2C(=O)NC(=O)/C(=C/c3ccc(OC(=O)c4cccs4)cc3)C2=O)cc1,–,56,–,–,–,
O=C(O)c1ccc(-[n+]2c(-c3ccccc3)cc(-c3ccccc3)cc2-c2ccccc2)cc1,–,–,–,–,–,
Cc1ccc2c(c1)N(C(=O)CCC(=O)N1CCC3(CC1)OCCO3)CCO2,–,–,–,–,–,
CN1CCN(C(=O)O[C@H]2c3nccnc3C(=O)N2c2ccc(Cl)cn2)CC1,–,–,–,–,–,
CC1CCC(C(C)C)C(OC(=O)Cn2c(COc3ccccc3)[n+](C)c3ccccc32)C1 (stereo not given),–,–,73.0,–,–,
CCC1(c2ccccc2)C(=O)NC(=O)NC1=O,·,·,·,–,·,
CCOc1ccc(N2C(=O)/C(=C/c3ccc(C)o3)C(=O)NC2=S)cc1,–,–,–,0.9,–,Yeast cmpd fluor=–;CaMdr1 efflux inh=–;Cdr2 pump inh=–;CaCdr1 efflux inh=–
C/C(=C\c1ccc(N(C)C)cc1)[N+](=O)[O-],-91,–,–,–,–,
CCNC(=O)[C@H]1O[C@@H](n2cnc3c(N)ncnc32)[C@H](O)[C@@H]1O,–,–,–,–,–,
Cc1cc(C(=O)OCC(=O)Nc2ccc(F)cc2)c(C)n1C1CC1,·,–,·,–,·,
Cc1cc(/C=C2\C(=O)NC(=O)N(c3ccc(Cl)cc3)C2=O)c(C)n1-c1sc2c(c1C#N)CCCC2,–,–,–,0.8,–,Yeast cmpd fluor=–;CaMdr1 efflux inh=–;Cdr2 pump inh=–;CaCdr1 efflux inh=–
CCCNC(=O)N1[C@H]2CC[C@@H]1C(C(=O)OC)=C(c1ccc(OC)c(OC)c1)C2,·,–,·,–,·,
CCN1C[C@@]2(COC)C3[C@@H](OC)[C@H]4[C@@H]1[C@@]3(C1C[C@@]3(O)[C@H](OC(=O)c5ccccc5)C1[C@]4(OC(C)=O)[C@@H](O)[C@H]3OC)[C@@H](OC)C[C@H]2O (stereo not given in full),–,–,–,–,–,
SMILES,AI-2 QS modul,HDAC3 inhib,T cruzi inh,Efflux pump inh,PolyA inh,others
O=C(COC(=O)Cc1ccccc1)Nc1ccc(SC(F)F)cc1,-91.5,–,–,–,·,JMH597 growth rt=–;BB721 lum counter=94.4;BB721 growth=–;AI-2 QS JMH597=99.5
O=C(c1ccc(-c2ccccc2)cc1)C1CCCN(Cc2ccn[nH]2)C1 (stereo not given),-83.7,–,–,–,–,JMH597 growth rt=–;BB721 lum counter=84.3;BB721 growth=–;AI-2 QS JMH597=91.0
COc1ccc2c(c1OC)CN1CCc3cc4c(cc3C1C2)OCO4 (stereo not given),–,–,57.9,–,–,
COC(=O)C1=C(c2ccc(F)cc2F)C[C@@H]2CC[C@H]1N2C(=O)N1CCC(C)CC1,·,–,·,–,·,
COc1cc(C(=S)N2CCOCC2)cc(OC)c1OC(=O)Cc1ccccc1,–,–,–,–,–,
CCCC1COC(Cn2cncn2)(c2ccc(Cl)cc2Cl)O1 (stereo not given),–,–,65.5,–,–,
COc1ccc(OC)c(N2C(=O)NC(=O)/C(=C/c3ccc([N+](=O)[O-])s3)C2=O)c1,?,–,65,–,–,
CCCOC(=O)c1ccc(-[n+]2c(-c3ccccc3)cc(-c3ccccc3)cc2-c2ccccc2)cc1,–,–,55.4,–,–,
C=C(C=O)C[C@@H]1C[C@H](O)C2OC3C[C@]4(C)OC5/C=C\CC6OC7C(CC=CCC6OC5CCCC4OC3CC2O1)OC1CC2OC3CC(=O)OC3C[C@@H](C)C[C@@]2(C)OC1C[C@@H]7C (stereo not given in full),–,–,–,50,–,
Cc1ccc2c(c1)C1CN(C)CCC1N2C(=O)c1ccc(Br)o1 (stereo not given),–,–,–,0.6,–,Yeast cmpd fluor=–;CaMdr1 efflux inh=–;Cdr2 pump inh=–;CaCdr1 efflux inh=–
COC(=O)C1=C(c2ccc(C(C)=O)cc2)C[C@@H]2CC[C@H]1N2C(=O)N1CCCCC1,·,–,·,–,·,
COC(=O)C1=C(c2ccc(OC(F)(F)F)cc2)C[C@@H]2CC[C@H]1N2C(=O)NCCOc1ccccc1Cl,·,33.6,·,–,·,
COc1ccc(OC)c(N2C(=O)/C(=C/c3ccco3)C(=O)NC2=S)c1,–,–,–,–,–,
COc1cccc(CNCCc2ccc3c(c2)OCO3)c1OC,–,–,–,–,–,
CCC1(c2ccc(-c3ccccc3)cc2)C(=O)NC(=O)NC1=O,-90.1,–,–,–,–,JMH597 growth rt=–;BB721 lum counter=97.8;BB721 growth=–;AI-2 QS JMH597=98.3
CC(=NCCO)c1c(O)n(C2CCCCC2)c(=O)[nH]c1=O,–,–,–,–,–,
COc1ccc(-c2nn(CCC#N)cc2C(=O)Nc2cccc([N+](=O)[O-])c2)cc1OC,–,–,–,–,–,
